High-throughput results (PubChem BioAssay)
Compounds with a hit are over-represented: about 4.1% of the library has one in this group of screens.
MrgX1 agonist: human MrgX1 receptor agonism, primary screen; MrgX1-HEK293 cells, Fluo-4 calcium fluorescence, agonist mode; active compounds read high; B-score at 10 µM; 310,000 tested, 0.44% active;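 active = calcium response B-score plate-corrected fluorescence ratio at least 3 library SD, with starting fluorescence B-score inside 5 SD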
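Test system: HEK293 cells stably expressing human MrgX1 receptor; amount: 15,000 cells per well; doses: compound delivered in addition one of three; times: overnight plating before 1 h dye loading; detection: Fluo-4 NW calcium-flux fluorescence, kinetic read; read-out basis: B-scored fluorescence response ratio; controls: positive and negative controls per plate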
MrgX1 antag: human MrgX1 receptor antagonism, primary screen. MRGX1-HEK293 calcium flux, Fluo-4, BAM8-22 antagonism; active compounds read low. B-score at 10 µM. 310,000 tested, 1.3% active. AID 588676;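 active = calcium-response B-score plate-corrected more than 3 library SD below zero, starting fluorescence within 5 deviations, no agonist response on first addition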;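 note: peak minus trough fluorescence over baseline after final BAM8-22 challenge near maximal dose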
Kir21 block: inhibitors of mouse Kir2.1 inward-rectifier potassium channel; HEK293-Kir2.1, FluxOR thallium flux fluorescence; active compounds read low; B-score at 10 µM; 310,000 tested, 0.85% active; AID 1672;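 active = fluorescence ratio B-score at or below minus 3 SD of library scores, with starting-brightness B-score within 2 SD, cut at about -4.2 in these data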;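 note: channel flux triggered by added potassium and thallium sulfate stimulus; B-score of peak minus minimum fluorescence over baseline after thallium stimulus; more negative B-score means stronger Kir2.1 block with less thallium influx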
Target sequence (P35561 whole entry, looked up): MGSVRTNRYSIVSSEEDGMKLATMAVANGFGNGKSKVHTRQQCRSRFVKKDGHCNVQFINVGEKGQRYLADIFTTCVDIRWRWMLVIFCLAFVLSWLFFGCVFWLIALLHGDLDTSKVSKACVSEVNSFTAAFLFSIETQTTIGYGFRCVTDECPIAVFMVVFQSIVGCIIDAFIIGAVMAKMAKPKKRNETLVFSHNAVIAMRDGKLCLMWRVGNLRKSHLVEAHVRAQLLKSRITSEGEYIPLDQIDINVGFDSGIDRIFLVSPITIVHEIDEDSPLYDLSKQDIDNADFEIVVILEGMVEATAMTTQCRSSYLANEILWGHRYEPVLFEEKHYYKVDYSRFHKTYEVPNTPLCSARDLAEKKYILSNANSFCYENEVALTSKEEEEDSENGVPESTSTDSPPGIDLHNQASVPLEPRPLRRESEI
MrgX1 allo act: human MrgX1 positive allosteric modulation, primary screen; MrgX1-HEK293, Fluo-4 calcium flux, FDSS; active compounds read high; AID 588675; 310,000 tested, 0.63% active; B-score at 10 µM;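 active = plate-corrected calcium response at least 3 library SD above typical, normal starting fluorescence, not activating the receptor alone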;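 note: compound read alongside a low EC10 to EC30 dose of BAM8-22 agonist; peak minus trough fluorescence over baseline measured at the second addition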
RGS4 act: potentiators or activators of RGS4; HEK293 M3R/inducible RGS4, carbachol calcium flux Fluo4; active compounds read low; B-score at 10 µM; 310,000 tested, 0.92% active; AID 463111;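 active = B-score of the integrated calcium signal more than 4 SD below the library mean, with starting fluorescence not abnormally high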;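 note: negative B-score means reduced calcium response which marks RGS4 activation or potentiation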
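Detection: kinetic calcium fluorescence imaging with Fluo4-AM dye, 2 µM / Material: HEK293 cells with stable M3R and inducible RGS4 / Schedule: recording 10 s baseline at 1 Hz, 100 s post-agonist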
RGS4 block: human RGS4 inhibition; P49798; HEK293 M3R/RGS4 inducible, Fluo-4 calcium flux; active compounds read high; triggered by carbachol at its EC20; B-score at 10 µM; 310,000 tested, 0.45% active; AID 463165;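 active = B-score, a plate-corrected calcium signal, over three deviations above library mean, with baseline fluorescence within five deviations of library mean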;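 note: RGS4 expression induced by doxycycline in cells with stable M3 receptor; B-score is computed from the integrated fluorescence ratio over baseline after carbachol; higher B-score means a larger calcium signal and so more RGS4 inhibition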
Target sequence (P49798 whole entry, looked up): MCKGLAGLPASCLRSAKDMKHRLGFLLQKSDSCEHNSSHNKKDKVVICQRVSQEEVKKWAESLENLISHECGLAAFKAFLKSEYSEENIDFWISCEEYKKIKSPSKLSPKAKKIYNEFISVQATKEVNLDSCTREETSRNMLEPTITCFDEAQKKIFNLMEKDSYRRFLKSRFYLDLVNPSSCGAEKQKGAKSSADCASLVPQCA
MrgX1 antag conf: confirmation of human MrgX1 receptor antagonists | shares compounds with MrgX1 antag | MrgX1-HEK293, BAM8-22 calcium flux, Fluo-4; active compounds read low | remaining BAM8-22 calcium response % of control (active compounds read low), % at 10 µM | 2,300 tested, 19% active | AID 602420;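 active = remaining agonist calcium response no higher than 100% minus 3 SD of agonist-only control wells, with starting fluorescence near control levels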;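 note: agonist BAM8-22 given at a near maximal EC90 to ECmax level; peak minus minimum fluorescence divided by baseline after agonist addition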
HEK293 Ca flux: MrgX1 antagonist counter-screen hit in parental HEK293 cells. Fluo-4 calcium fluorescence, FDSS. fluorescence ratio F(max-min)/F0 at 10 µM. AID 624111. shares compounds with MrgX1 antag. 4,000 tested, 2% active;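 active = duplicate-averaged calcium fluorescence ratio at least three times the standard deviation of buffer wells, a nonspecific response in parental cells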
HEK293 Ca counter: activity in parental HEK293 cells without MrgX1; fluorescence ratio F(max-min)/F0 at 10 µM; 4,000 tested, 0.4% active; parental HEK293 calcium flux, Fluo-4 fluorescence ratio; active compounds read high; shares compounds with MrgX1 antag;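 active = calcium fluorescence ratio, averaged over duplicates, at least 3 SD of the buffer-well ratio, meaning a nonspecific response in receptor-free cells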;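 note: untransfected parental HEK293 lacking MrgX1 used as counterscreen for MrgX1 allosteric activators; fluorescence change taken during the second addition on a kinetic imager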
HEK293 Ca cntr2: counter-screen for MrgX1 activators: effect in parental HEK293 cells; shares compounds with MrgX1 antag; Fluo-4 calcium fluorescence (FDSS); active compounds read high; fluorescence ratio F(max-min)/F0 at 10 µM; 4,000 tested, 8.7% active; AID 624115;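 active = calcium fluorescence ratio at least three times the spread of buffer wells, meaning a non-specific response in parental cells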
The depositor's hits bear a star.

`COc1ccc(S(=O)(=O)N2CCN(Cc3ccccc3)CC2)c(C)c1` gave MrgX1 agonist inactive, MrgX1 antag inactive, Kir21 block -0.55, MrgX1 allo act inactive, RGS4 act inactive and RGS4 block inactive.
Cc1nc(-c2ccc(Cl)cc2)sc1C1(C)CC(c2ccccc2)=NO1 (centres undefined) was read as MrgX1 agonist inactive, MrgX1 antag inactive, Kir21 block 0.11, MrgX1 allo act inactive, RGS4 act inactive and RGS4 block inactive.
Screening CCN1CCN(C(=S)Nc2ccc3nc(N4CCN(CC)CC4)cc(C)c3c2)CC1 returned MrgX1 agonist inactive, MrgX1 antag -4.9*, Kir21 block 0, MrgX1 allo act inactive, RGS4 act inactive, RGS4 block inactive, MrgX1 antag conf inactive, HEK293 Ca flux inactive, HEK293 Ca counter inactive and HEK293 Ca cntr2 inactive.
`COc1ccc(C(=O)Nc2nc(-c3cccs3)cs2)cc1` gave MrgX1 agonist inactive, MrgX1 antag -7.6*, Kir21 block 0, MrgX1 allo act inactive, RGS4 act inactive, RGS4 block inactive, MrgX1 antag conf inactive, HEK293 Ca flux inactive, HEK293 Ca counter inactive and HEK293 Ca cntr2 inactive.
O=C(O)CCCC(=O)Nc1ccccc1C(=O)N1CCCC1 was read as MrgX1 agonist inactive, MrgX1 antag -5.5*, Kir21 block -0.36, MrgX1 allo act inactive, RGS4 act inactive, RGS4 block inactive, MrgX1 antag conf inactive, HEK293 Ca flux inactive, HEK293 Ca counter inactive and HEK293 Ca cntr2 inactive.
O=C(Nc1ccccc1C(=O)O)c1ccc(NC(=O)c2ccc(Br)o2)cc1 was read as MrgX1 agonist inactive, MrgX1 antag inactive, Kir21 block 0.82, MrgX1 allo act inactive, RGS4 act inactive and RGS4 block inactive.
For Cc1cc(C(=O)NC(C)c2ccccc2)c2cc(F)ccc2n1 (centres undefined) the results were MrgX1 agonist inactive, MrgX1 antag -5.4*, Kir21 block -1.4, MrgX1 allo act inactive, RGS4 act inactive, RGS4 block inactive, MrgX1 antag conf inactive, HEK293 Ca flux inactive, HEK293 Ca counter inactive and HEK293 Ca cntr2 inactive.
CCOC(=O)c1c(NC(=O)CSc2c[nH]c3ccccc23)sc2c1CCCC2 was read as MrgX1 agonist inactive, MrgX1 antag inactive, Kir21 block -0.32, MrgX1 allo act inactive, RGS4 act inactive and RGS4 block inactive.
`O=C(N/N=C/C(Cl)=C\c1ccccc1)c1cccs1` gave MrgX1 agonist inactive, MrgX1 antag inactive, Kir21 block -0.87, MrgX1 allo act inactive, RGS4 act inactive and RGS4 block inactive.
COC(=O)N/N=C/c1ccc(OC(=O)c2ccco2)c(OC)c1 was read as MrgX1 agonist inactive, MrgX1 antag inactive, Kir21 block 0.5, MrgX1 allo act inactive, RGS4 act inactive and RGS4 block inactive.
Screening COC(=O)c1ccc(NCN2C(=O)C3C4CCC(C4)C3C2=O)cc1 (centres undefined) returned MrgX1 agonist inactive, MrgX1 antag -5.6*, Kir21 block 0.3, MrgX1 allo act inactive, RGS4 act inactive, RGS4 block inactive, MrgX1 antag conf inactive, HEK293 Ca flux inactive, HEK293 Ca counter inactive and HEK293 Ca cntr2 inactive.
Screening COc1ccc(C2CC2/C(C)=N/OC(=O)c2cccs2)cc1 (centres undefined) returned MrgX1 agonist inactive, MrgX1 antag inactive, Kir21 block -1.1, MrgX1 allo act inactive, RGS4 act inactive and RGS4 block inactive.
COC(=O)C1CSc2[nH]c(=O)sc2C1c1ccccc1 (centres undefined) was read as MrgX1 agonist inactive, MrgX1 antag -5.7*, Kir21 block -0.5, MrgX1 allo act inactive, RGS4 act inactive, RGS4 block inactive, MrgX1 antag conf inactive, HEK293 Ca flux inactive, HEK293 Ca counter inactive and HEK293 Ca cntr2 inactive.
For CC(C)CNC(=O)NC(=O)COC(=O)c1ccccc1Sc1ccc(C(F)(F)F)cc1[N+](=O)[O-] the results were MrgX1 agonist inactive, MrgX1 antag inactive, Kir21 block 2.1, MrgX1 allo act inactive, RGS4 act inactive and RGS4 block inactive.
O=C(O)c1ccccc1-c1ccccc1C(=O)Nc1ccccc1-c1ccccc1 was read as MrgX1 agonist inactive, MrgX1 antag inactive, Kir21 block 0.03, MrgX1 allo act inactive, RGS4 act inactive and RGS4 block inactive.
COCC(C)n1c(SCC(=O)NCCC2=CCCCC2)nc2ccccc2c1=O (centres undefined) was read as MrgX1 agonist inactive, MrgX1 antag -6.6*, Kir21 block -0.79, MrgX1 allo act inactive, RGS4 act inactive, RGS4 block inactive, MrgX1 antag conf inactive, HEK293 Ca flux inactive, HEK293 Ca counter inactive and HEK293 Ca cntr2 inactive.
Screening COc1ccc(C(C)=O)cc1CSCc1cc(C(C)=O)ccc1OC returned MrgX1 agonist inactive, MrgX1 antag inactive, Kir21 block -0.86, MrgX1 allo act inactive, RGS4 act inactive and RGS4 block inactive.
Screening COc1ccccc1N=Cc1c(C)c(C#N)c2[nH]c3ccccc3n2c1=O returned MrgX1 agonist inactive, MrgX1 antag -6.2*, Kir21 block 0.49, MrgX1 allo act inactive, RGS4 act inactive, RGS4 block inactive, MrgX1 antag conf inactive, HEK293 Ca flux inactive, HEK293 Ca counter inactive and HEK293 Ca cntr2 inactive.
Screening CC1CN(C(=O)Nc2ccc(Br)cc2Cl)CC(C)O1 (centres undefined) returned MrgX1 agonist inactive, MrgX1 antag -6.4*, Kir21 block 1.3, MrgX1 allo act inactive, RGS4 act inactive, RGS4 block inactive, MrgX1 antag conf inactive, HEK293 Ca flux inactive, HEK293 Ca counter inactive and HEK293 Ca cntr2 inactive.
For Cc1ccc(C)c(OCCC(=O)OCC(=O)NC2CCS(=O)(=O)C2)c1 (centres undefined) the results were MrgX1 agonist inactive, MrgX1 antag -5.5*, Kir21 block 0.3, MrgX1 allo act inactive, RGS4 act inactive, RGS4 block inactive, MrgX1 antag conf inactive, HEK293 Ca flux inactive, HEK293 Ca counter inactive and HEK293 Ca cntr2 inactive.
